Compounds with a hit are over-represented: about 1.9% of the library has one in this group of screens.
T cell HTS = modulators of CD8 T cell-vesicle binding, primary screen, mouse 2C CD8+ T cells, flow cytometry; 2C CD8+ T cell-vesicle binding; hits give low values; AID 2052, 2009; response (vesicle binding), % at 7 µM; hit rate 0.068% among 330,000;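 active = response, share of CD8 T cells binding vesicles, and their 90th percentile fluorescence all below set limits, cut at about 80% in these data, passing the limit was not always enough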;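 also: values below 100% mean blocked vesicle binding to the CD8+ T cells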
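Material: 2C TCR transgenic mouse naive CD8+ T cells, MACS-purified. Also added: QL9-charged Drosophila Ld/ICAM-1/B7-1 vesicles. Timing: binding 1.5 h at 37 °C. Measured by: high-throughput flow cytometry with anti-B7-1 and anti-CD8 staining. Read-out: percent CD8+ FL2 mean versus row control. Controls: Unloaded micro-vesicles (low), QL9 vesicles with 0.7% DMSO (high).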
Yeast superoxide = reduction of superoxide in aged yeast, primary screen, HTS | S. cerevisiae aged cells, superoxide DHE fluorescence; hits give low values | superoxide response (% of plate mean), % at 10 µM | hit rate 0.18% among 330,000 | AID 2690, 2010;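 active = superoxide response under a set limit, about three screen SD below normal, cut at about 65% in these data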;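 also: yeast aged for seven days with compound at 30 °C before DHE staining; 100% = average MFI of all compound-treated wells on the plate with controls excluded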
MIN6 prolif = inducers of MIN6 beta-cell proliferation, primary screen, ATP luminescence, uHTS. MIN6 cells proliferation, ATPlite luminescence, 48 h; cells starved in 0.2% serum; 100% = growth in 10% serum. proliferation, % at 10 µM. hit rate 0.29% among 330,000. AID 2380, 2010;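 active = compounds whose signal lies at least 3.5 SD above the mean of all wells on their plate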;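 also: 0% = DMSO-treated cells in low-serum medium and 100% = 10% serum control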
Rce1 inh = yeast Rce1p protease inhibitors, primary screen, biochemical, fluorescence, cell-free homogeneous; CAAX prenyl protease 2 (Saccharomyces cerevisiae (strain ATCC 204508 / S288c)), Q03530; yeast membranes, quenched prenylated peptide cleavage fluorescence; calls only; hit rate 0.27% among 290,000;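 active = fall in fluorescence gain of 50% or more versus controls, with final raw signal at or below 3038400; inconclusive = same 50% fall but final raw signal above 3038400; inactive = fall in fluorescence gain under 50%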;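 also: plate controls were neutral control wells for no effect and wells lacking membranes for full effect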
V-ATPase pHluor = regulators of yeast V-ATPase proton pumping, primary screen, pHLuorin cytosolic pH fluorescence | response, % at 10 µM | S. cerevisiae | hit rate 0.37% among 350,000; in the data active = response mostly above about 7.3%, no sharp cut-off; inactive = mostly below about 5.4%; also: actives read high
KLK7 zymogen act = proKLK7 zymogen activators, primary screen, biochemical, fluorescence intensity. Kallikrein-7 (Homo sapiens), P49862. purified proKLK7, EDANS-DABCYL substrate fluorescence; 100% is mature enzyme control, 0% vehicle. activation, % at 7 µM. hit rate 0.9% among 370,000;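 active = activation above the mean of all tested compounds plus 3 SD, computed per campaign excluding outliers beyond control limits, cut at about 13% in these data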
Target sequence (P49862 whole entry, looked up): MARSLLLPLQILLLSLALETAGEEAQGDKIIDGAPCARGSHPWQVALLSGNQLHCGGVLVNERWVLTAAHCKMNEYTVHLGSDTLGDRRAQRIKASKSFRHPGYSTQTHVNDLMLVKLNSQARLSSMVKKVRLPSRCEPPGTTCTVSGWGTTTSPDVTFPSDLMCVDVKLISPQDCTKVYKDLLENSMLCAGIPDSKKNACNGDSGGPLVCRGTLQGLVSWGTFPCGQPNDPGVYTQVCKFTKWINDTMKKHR
KLK7 act conf = proKLK7 zymogen activators, confirmation, biochemical, fluorescence intensity, triplicate; hit rate 68% among 3,200; AID 686949, 2013; purified proKLK7, EDANS-DABCYL substrate fluorescence; scaled: vehicle 0, mature enzyme 100; activation, % at 7 µM; shares compounds with KLK7 zymogen act;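 active = activation, as change over the incubation, above the mean of all tested compounds plus 3 SD, cut at about 13% in these data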
EDANS-DABCYL int = EDANS-DABCYL substrate optical interference, artefact control for kallikrein-7 zymogen activator project, biochemical, fluorescence intensity, high throughput | activation, % at 7 µM | no enzyme, 4 h; solvent 0%, active enzyme control 100% | shares compounds with KLK7 zymogen act | hit rate 80% among 3,200;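 active = activation above the all-compound mean plus 3 SD, ignoring values outside control-based bounds, cut at about 4.8% in these data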;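 also: value is the 4 h activation minus the activation read at time zero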
EDANS interf = counter-screen for kallikrein-7 activators: EDANS-DABCYL interference, dose response; shares compounds with KLK7 zymogen act; EDANS-DABCYL peptide fluorescence interference, no enzyme; EC50, µM; hit rate 20% among 250;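 active = compounds that raise the fluorescence signal in this interference counterscreen, with EC50 at or below 10 µM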;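 also: intact quenched peptide substrate alone read at 355 nm excitation and 520 nm emission; signal is fluorescence gain from T0 to T4 after four hours at room temperature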
* hit, by the source's call; i = inactive; ? = inconclusive; nt = no result given; + = active, no number; ! = not confirmed by another sample.

SMILES | T cell HTS | Yeast superoxide | MIN6 prolif | Rce1 inh | V-ATPase pHluor | KLK7 zymogen act | KLK7 act conf | EDANS-DABCYL int | others
CCc1cc(=O)oc2c(CN3CCN(C)CC3)c(O)ccc12 | 214 | 95 | 1 | i | 2 | 38* | 72* | 71*
Nc1nc2nccc(-c3ccc(Cl)cc3)n2n1 | 378 | 99 | -1 | nt | 5 | 57* | 70* | 85*
Cc1ccc(C)c(NC(=O)CNS(=O)(=O)c2ccc3[nH]c(=O)oc3c2)c1 | nt | nt | nt | nt | nt | 0 | nt | nt
O=C(N1CCOCC1)N1CC[C@H]2[C@H](CCCN2Cc2cc(F)cc(F)c2)C1 | nt | nt | nt | nt | nt | 0 | nt | nt
CCOCCCn1c(=NC(=O)c2cccnc2)c(C(=O)OCC)cc2c(=O)n3ccccc3nc21 | 598 | 105 | -2 | i | -1 | 29* | 3 | 4.5*!
CCN(CC)CCN(C(=O)c1ccc2c(c1)OCCO2)c1nc2cc3c(cc2s1)OCO3 | 380 | 108 | 6 | i | -2 | 0 | nt | nt
CCCCCCNC(=O)c1cc(-c2ccco2)nc2ccccc12 | 278 | 98 | -5 | i | 0 | 20* | -24 | -34
CCc1c(-c2ccc(Cl)cc2)ncn1CCc1ccccc1OC | nt | nt | nt | nt | nt | 0 | nt | nt
COC(=O)c1cc(=O)n(Cc2ccco2)c(=Nc2ccccc2)s1 | nt | nt | nt | nt | nt | 0 | nt | nt
Cc1ccc(C(=O)Nc2nc(-c3ccccn3)cs2)o1 | 153 | 89 | -5 | i | 5 | 0 | nt | nt
CC(=O)Nc1cc2c(ccc3ccccc32)oc1=O | 183 | 89 | 2 | i | 0 | 23* | 48* | 57*
COc1cc(C2Nc3ccccc3C(=O)N2c2ccc(Cl)cc2)c(Cl)cc1OCC(=O)O (stereo unspecified) | 305 | 97 | 0 | i | -5 | 22* | 26* | 27*
CN(CC(=O)Nc1cccc(F)c1)CC(=O)N(C)c1c(N)n(Cc2ccccc2)c(=O)[nH]c1=O | 185 | 89 | 3 | nt | 8 | 0 | nt | nt
O=C(COC(=O)c1ccccc1NCCO)Nc1ccc(S(=O)(=O)NC2=NCCCCC2)cc1 | nt | nt | nt | nt | 1 | 23* | -32 | -21
O=C1/C(=C/c2cccnc2)Oc2cc(OS(=O)(=O)c3ccccc3)ccc21 | 286 | 95 | -6 | i | 0 | nt | nt | nt
COCCN(C(=O)COc1ccccc1)c1nnc(-c2cccnc2)s1 | 165 | 100 | 2 | i | -5 | 0 | nt | nt
COC(=O)C1=CN(Cc2ccc(OC)c(OC)c2)C=C(C(=O)OC)C1c1ccc(O)cc1 | 146 | 98 | 2 | i | -1 | 21* | -147 | -168
O=C(CN1C(=O)NC2(CCCC2)C1=O)Nc1ccccc1C(F)(F)F | 203 | 99 | 0 | i | -1 | 0 | nt | nt
O=C(c1cccn2c(=O)c3cc(Cl)ccc3nc12)N1CCOCC1 | 214 | 100 | 6 | i | -1 | 52* | 65* | 73*
CCN(CC)S(=O)(=O)c1cccc(-c2cn3cccnc3n2)c1 | 194 | 102 | 0 | i | -1 | 21* | 38* | 25* | EDANS interf=>70
CC(=O)Nc1cccc(NC(=O)CSc2ncc(C(=O)Nc3ccccc3)c(=O)n2C)c1 | 576 | 111 | -5 | i | 6 | 100* | 6 | 13*
C=CCNC(=O)c1cc2c(=O)n3ccccc3nc2s1 | 246 | 97 | -2 | i | -1 | 52* | 59* | 69*
C=CCN1C(=O)c2[nH]nc(-c3ccccc3)c2C1c1ccc(C)cc1 (stereo unspecified) | nt | nt | nt | nt | nt | 1 | nt | nt
COc1ccc(C(C)(C)C)cc1NC(=O)C1=CC=CN2CCS(=O)(=O)N=C12 | 591 | 104 | -2 | nt | -1 | -38 | nt | nt
O[C@H](COc1ccc(Cl)cc1)CN1CCC(C(O)(c2ccccc2)c2ccccc2)CC1 | nt | nt | nt | nt | nt | 1 | nt | nt
Cc1ccc2cc3cc(C(=O)NCCCN4CCCCCC4)oc3nc2c1 | 229 | 91 | -2 | ? | 4 | 18* | 6 | 11*

From PubChem BioAssay
